Inhibition and Activity data for five molecules are collected here from ChEMBL document CHEMBL1165978, “Synthesis and evaluation of in vitro anticancer activity of some novel isopentenyladenosine derivatives” (Bioorg Med Chem, 2010).

Molecules are shown by their SMILES. Calls of active or inactive are those of the source. The rule behind the calls is not given here.

Test [1] deals with T-24. Kind of test: Cytotoxicity against human T24 cells assessed as inhibition of cell colony formation at 10 uM after 24 hrs by crystal violet staining. The test is classed as functional, cell-based.
For test [2], the system named is T-24. Kind of test: Antiproliferative activity against quiescent human T24 cells at 10 uM after 72 hrs by MTT assay. The test is classed as functional, cell-based. The gist of the method:
(§1)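 T24 cells were seeded at 2000/cm², and 16 h later were exposed to starvation medium (D-MEM, 0.1% FBS) or fresh complete medium (10% FBS) and treated with compound, with 0.01% DMSO as control. For the final 1 h the medium held MTT at 0.5 mg/mL. Formazan was then dissolved in DMSO for read-out. Data are mean ± SD of at least 3 experiments in triplicate, Student's t test.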
In general terms: Tetrazolium assays rely on reduction of a dye to a coloured formazan, in cell work by metabolically active cells.

Test [3] concerns T-24. Put plainly: Antiproliferative activity against proliferating human T24 cells at 10 uM after 72 hrs by MTT assay. It counts as functional, cell-based. The gist of the method: as §1
Test [4] deals with T-24. Kind of test: Antiproliferative activity against proliferating human T24 cells assessed as mild decrease in viable cell count at 10 uM after 72 hrs by trypan blue exclusion assay. The test is classed as functional, cell-based. In short, it runs like this: (§2)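 T24 cells were seeded at 2000/cm² in growth medium and allowed to attach for 16 h. They were then switched to complete medium (D-MEM, 10% FBS, 1 mM L-glutamine, penicillin/streptomycin) or to starvation medium (D-MEM, 0.1% FBS, 48 h, to induce quiescence). After 48 h, compound was added for 72 h, with 0.01% DMSO as control. Cells were trypsinized, stained with trypan blue and counted in a Burker chamber. Data are mean ± SD of at least 3 experiments in triplicate.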

The subject of test [5] is T-24. Kind of test: Antiproliferative activity against quiescent human T24 cells assessed as decrease in viable cell count at 10 uM after 72 hrs by trypan blue exclusion assay. It counts as functional, cell-based. In short, it runs like this:
as §2

The subject of test [6] is T-24. Kind of test: Cytotoxicity against human T24 cells assessed as mild inhibition of cell colony formation at 10 uM after 24 hrs by crystal violet staining. It counts as functional, cell-based.
The test system of test [7] is T-24. Kind of test: Antimetastatic activity in human T24 cells assessed as inhibition of EGF-stimulated cellular migration at 10 uM after 16 hrs by microscopic analysis. The test is classed as functional, cell-based. In short, it runs like this: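 Confluent T24 monolayers in 24-well plates were scratch-wounded, then given EGF (100 ng/mL) plus compound for 16 h, with DMSO (0.01% final) as control. Cells moving into the wound were photographed by microscope. Four fields per sample were counted and expressed as migration relative to control. Data are from at least 3 experiments in triplicate, mean ± SD, Student's t test.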

Test [8] deals with T-24. Put plainly: Antiproliferative activity against proliferating human T24 cells at 10 uM after 72 hrs by MTT assay in presence of 10% fetal bovine serum.

For the molecule `CC(C)=CCNc1ncnc2c1ncn2[C@@H]1O[C@H](CO)[C@@H](O)[C@@H]1O`, the inhibition entry in the test on T-24 [1] was “inactive”. In addition, the result with T-24 [2] and in the test on T-24 [3] was inactive.
`CC(C)=CCNc1nc(N)nc2c1ncn2[C@@H]1O[C@H](CO)[C@@H](O)[C@H]1O`: the result in the test with T-24 [2] was Active. Moreover, the inhibition result in the test on T-24 [4], in the test with T-24 [5] and with T-24 [6] was “Active” in each case. The inhibition entry with T-24 [7] was “inactive”.
As to `CC(C)=CCNc1ncnc2c1ncn2[C@@H]1O[C@H](CO)[C@@H](O)[C@H]1O` (stereo in doubt), the inhibition entry in the test on T-24 [1] was “Active”. Moreover, in the test on T-24 [2], the outcome was Active. The inhibition entry with T-24 [7] was “inactive”.
With `CC(C)=CCNc1ncnc2c1ncn2[C@@H]1O[C@H](CO)[C@@H](O)[C@H]1O` (stereo in doubt; 1a), in the test on T-24 [1], the inhibition entry is “inactive”.
With `CC(C)=CC[n+]1cnc2c(ncn2[C@@H]2O[C@H](CO)C[C@H]2O)c1N`, in the test on T-24 [5], the inhibition result was “Active”. Besides, the inhibition result with T-24 [7] was “inactive”. Further, in the test with T-24 [8], the outcome was inactive.
